# An excerpt weighted towards active compounds, which were near 1.4% of everything screened.
# HTRA1 inhibitor: HTRA1 serine protease inhibitors, primary screen, biochemical, fluorescence polarization, HTS; Q92743; recombinant HTRA1, FP-rhodamine activity-based probe; actives 0.5% (n = 340,000); inhibition, % at 5.96 µM; in the data active means inhibition above about 36%;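 further: 0% = enzyme with DMSO and 100% = wells lacking enzyme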
# Target sequence (Q92743 whole entry, looked up): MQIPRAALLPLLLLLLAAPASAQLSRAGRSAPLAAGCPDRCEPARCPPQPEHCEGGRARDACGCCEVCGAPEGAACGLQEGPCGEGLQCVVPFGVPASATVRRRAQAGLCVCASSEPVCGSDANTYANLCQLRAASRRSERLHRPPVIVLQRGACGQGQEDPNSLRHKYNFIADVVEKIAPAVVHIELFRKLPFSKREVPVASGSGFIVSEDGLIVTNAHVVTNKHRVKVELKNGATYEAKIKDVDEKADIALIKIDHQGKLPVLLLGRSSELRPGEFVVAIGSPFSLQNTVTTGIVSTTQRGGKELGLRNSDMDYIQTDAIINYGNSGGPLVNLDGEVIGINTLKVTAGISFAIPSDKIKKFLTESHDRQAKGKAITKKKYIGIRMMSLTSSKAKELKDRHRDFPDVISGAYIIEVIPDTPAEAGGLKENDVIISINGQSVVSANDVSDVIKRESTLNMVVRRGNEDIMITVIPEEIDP
# ABHD4 inh: ABHD4 inhibitors, primary screen, biochemical, fluorescence polarization, mouse | (Lyso)-N-acylphosphatidylethanolamine lipase (Mus musculus), Q8VD66 | purified mABHD4, FP-Rh probe fluorescence polarization | inhibition, % at 8.92 µM | actives 0.54% (n = 370,000) | AID 720543, 2013;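 active means inhibition exceeding the mean over every tested compound plus 3 SD, cut at about 30% in these data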;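 further: 0% = plate median of compound wells and 100% = S159A mutant with DMSO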
#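 Test system: mouse ABHD4 enzyme, wild type. Reagent: FP-Rh fluorescent activity-based probe, added after compound pre-incubation. Timing: pre-incubation 45 min, probe exposure 60 min, at 25 °C. Technique: FP readout, ex 525 nm / em 598 nm. Benchmarks: high control S159A mutant with DMSO, low control median of compound wells.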
# RBBP9 inhibitor: human RBBP9 inhibitors, primary screen, biochemical, fluorescence polarization, FP-Rh probe, HTS | recombinant RBBP9 | inhibition, % at 7.94 µM | actives 0.2% (n = 220,000) | AID 1515, 2009;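 active means inhibition above the campaign mean of all tested compounds plus 3 SD, cut at about 14% in these data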;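 further: plate controls were DMSO wells with RBBP9 for no effect and wells lacking RBBP9 protein for full effect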
# Target sequence (O75884 whole entry, looked up): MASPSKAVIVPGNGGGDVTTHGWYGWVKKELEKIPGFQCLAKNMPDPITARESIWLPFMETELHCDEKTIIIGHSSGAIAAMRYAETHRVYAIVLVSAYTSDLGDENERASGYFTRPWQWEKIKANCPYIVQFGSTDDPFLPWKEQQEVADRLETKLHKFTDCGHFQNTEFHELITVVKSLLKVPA
#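 system = RBBP9 protein | input = RBBP9 at 2.5 µM in dispensed solution, before mixing | measured by = fluorescence polarization (mP), excitation 525 nm, emission 598 nm | incubation = enzyme-compound preincubation 30 min, then probe labeling 45 min, 25 °C | buffer or medium = Tris-NaCl-Pluronic buffer, pH 8.0 | compound = single dose 7.94 µM | also added = FP-Rh probe, 375 nM dispensing solution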
# SIAE inh: human SIAE inhibitors, primary screen, biochemical, fluorescence polarization, FP-Rh probe, 1536-well HTS | actives 0.69% (n = 370,000) | SIAE FP-Rh probe binding | inhibition, % at 9.66 µM;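 active means inhibition above a cutoff: mean of compounds within the control limits plus 3 SD of those, cut at about 17% in these data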;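 further: 0% = plate median of compound wells and 100% = probe without SIAE protein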
# HTRA1 conf: HTRA1 protease inhibitors, retest, confirmation, biochemical, fluorescence polarization. shares compounds with HTRA1 inhibitor. recombinant HTRA1, FP-rhodamine activity-based probe. inhibition, % at 5.96 µM. actives 66% (n = 1,600);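 active means mean inhibition over three repeats above a set limit taken from the earlier primary screen, cut at about 37% in these data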;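 further: 0% = HTRA1 with DMSO and 100% = wells lacking HTRA1; inhibitors block probe binding so polarization drops and inhibition rises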
# An asterisk follows results filed as active; / = no result given.
SMILES,HTRA1 inhibitor,ABHD4 inh,RBBP9 inhibitor,SIAE inh,HTRA1 conf
O=C(Oc1ccc(/C=N/NC(=O)c2ccccc2O)cc1)c1ccccc1,40.5*,-6.2,-2.4,-3.8,-6.0
C[C@@H]1CCCCO[C@@H](CN(C)C(=O)Nc2ccccc2)[C@@H](C)CN([C@H](C)CO)C(=O)c2cc(NC(=O)NC3CCCCC3)ccc2O1,/,-6.0,/,6.6,/
CC(C)(C)OC(=O)N1CCC[C@@H]1C(=O)N1CCC[C@H]1C(=O)NCc1ccccc1,/,0.5,/,0.1,/
Cc1nnc(-c2ccccc2)nc1N(C)C,-1.4,-2.0,-4.4,-2.4,/
Cc1ccc2nc(-c3cc(N)cc(N)c3)oc2c1,36.8*,15.6,-0.3,0.1,21.9
O=C1NC2(CCCCCC2)C(=O)N1Cc1ccccc1Cl,-0.7,3.3,/,-8.8,/
Oc1c(Cl)cc(Cl)c2cccnc12,48.2*,11.1,-2.8,22.6*,56.0*
Oc1cc2ccccc2cc1-c1n[nH]c(=S)o1,48.2*,23.1,6.6,-3.7,49.0*
C[C@H](NC(=O)C1CCN(C(=O)[C@@H]2CCCN2C(=O)OC(C)(C)C)CC1)C(=O)NCc1ccc(F)cc1,/,2.7,/,-0.9,/
Oc1c(CN2CCN(c3ccccn3)CC2)cc(Cl)c2cccnc12,38.9*,/,4.2,/,58.4*
O=c1[nH][nH]c2cc(=O)n(-c3cccc(C(F)(F)F)c3)nc12,58.7*,61.8*,-5.5,11.4,13.5
COc1ccc(-c2nc3ccccc3nc2-c2ccc(OC)cc2)cc1,-21.2,-12.9,/,-2.2,/
CCCCn1c(N)c(N(CC(C)C)C(=O)CCN2C(=O)C3CC=CCC3C2=O)c(=O)[nH]c1=O (configuration not stated),6.1,5.5,/,6.6,/
O=[N+]([O-])c1cc2c(cc1C=Nc1ccccc1)OCO2,51.0*,/,-1.3,/,4.4
Oc1ccc(/C=N/Nc2ncnc3c2ncn3Cc2ccccc2)cc1O,49.2*,29.1,-2.5,2.0,50.1*
COc1ccc(OC)c(/C=N/NC(=O)CCc2ccc(O)c(O)c2)c1,53.4*,12.3,-0.4,-2.1,78.7*
COc1ccc(NC(=O)Nc2ccc(F)cc2F)cc1,5.8,2.0,-1.3,2.0,/
O=C(N/N=C\c1ccc([N+](=O)[O-])s1)c1cncc(Br)c1,56.2*,1.8,-0.8,-6.3,52.0*
COC(=O)N1C[C@H](OC(=O)c2ccc(-c3ccccc3)cc2)[C@H]2C[C@@H]1c1ccccc1O2,/,4.4,/,-1.8,/
CN(C)c1ccc(-c2nn3c(-c4ccco4)nnc3s2)cc1,/,1.9,/,6.9,/
O=C(NCCc1ccccc1)OCc1cn(-c2cccc(Cl)c2)nn1,/,-0.7,/,7.9,/
COCCN1C=C2C(=O)C(C)(OC(=O)CCC(=O)OC)C(=O)C(Br)=C2C=C1c1ccc(OC)cc1 (configuration not stated),26.9,/,/,/,/
Oc1ccc(N=Cc2ccc(-c3cccs3)s2)cc1,61.6*,85.6*,0.9,45.1*,-26.6
C=CCN1C=C2C(=O)C(C)(OC(=O)CCC(=O)OC)C(=O)C(Br)=C2C=C1c1ccc(OC)cc1 (configuration not stated),63.4*,/,/,/,43.3*
CCOc1cc(N2CCOCC2)c(OCC)cc1NC(=O)c1nn(CC)c(=O)c2ccccc12,41.3*,4.0,/,1.0,45.0*
SMILES,HTRA1 inhibitor,ABHD4 inh,RBBP9 inhibitor,SIAE inh,HTRA1 conf
COc1ccc(CC(=O)NCc2ccc3c(c2)OCO3)cc1,-3.0,-1.4,0.2,1.0,/
Cc1cc(-c2ccccc2)nc(N/N=C/c2ccccc2)n1,-5.0,1.4,/,-2.3,/
Cc1ccc(N=Cc2ccc[nH]2)c(O)c1,44.1*,7.9,-2.7,-4.2,21.2
C=CS(=O)(=O)N[C@@H](CSSC[C@H](NS(=O)(=O)C=C)C(=O)OC)C(=O)OC,/,2.0,/,3.1,/
CC(=O)Oc1cc(C(=O)OCC(=O)NC23CC4CC(CC(C4)C2)C3)cc(OC(C)=O)c1OC(C)=O,65.5*,24.4,/,10.0,75.5*
CN(C)c1ccc(N=Cc2cccn2C)cc1,41.6*,35.4*,/,14.8,7.5
Cc1ccc2nc(/C(C#N)=C/c3ccccc3C(=O)O)[nH]c2c1,-21.8,8.6,/,14.2,/
Cc1cccc2sc(NNC(=O)c3cc(-c4cccs4)nc4ccccc34)nc12,43.7*,-0.9,-6.1,-4.1,42.1*
c1ccc2cc(-c3cc4ccccn4c3)ccc2c1,39.4*,12.5,0.8,-3.4,14.5
O=C(O)c1ccc(/C=N\Nc2ccc(S(=O)(=O)N3CCOCC3)cc2[N+](=O)[O-])cc1,-3.5,-15.9,-8.9,-4.8,/
Oc1ccc(Cl)c2cccnc12,64.4*,8.9,/,4.4,75.5*
O=C(OCCc1ccccc1)c1cc(O)c(O)c(O)c1,55.7*,16.8,/,-13.3,86.6*
O=C1CC(Nc2ccc(N3CCOCC3)cc2)C(=O)N1c1cccc(C(F)(F)F)c1 (configuration not stated),60.8*,/,-5.9,/,13.6
Cc1ccc2c(c1)c1c(n2C)-c2[nH]ncc2CC1,37.0*,24.6,2.2,20.7*,19.8
COc1ccc([C@H]2OC(=O)C[C@H]2C(=O)N2CCCC2)cc1OC,/,0.9,/,-1.4,/
CCCCN1CCCCC1(C)C(=O)NCc1ccc2c(c1)OCO2 (configuration not stated),/,1.4,/,9.1,/
Cc1cc(C(=O)N/N=C/c2ccc([N+](=O)[O-])s2)c2ccccc2n1,46.7*,16.3,/,14.9,28.6
CCn1c(Cc2cccs2)nnc1SCC(=O)Nc1cccc2ccccc12,/,6.3,/,3.2,/
Oc1ccc2ccccc2c1/C=N/Nc1ccccc1,12.1,20.8,-4.8,8.9,/
CCCNC(=O)c1ccc2nc(-c3ccccc3)c(-c3ccccc3)nc2c1,-14.7,-4.2,3.5,7.8,/
O=C(O)c1ccc(Cl)c2c1C1C=CCC1C(c1ccccn1)N2 (configuration not stated),/,/,-3.0,/,/
Cc1cccc(-c2cccc3c4c([nH]c23)[C@@H]2C[C@H](N(C)C(=O)C3CCCCC3)[C@H]([C@H](C)O)CN2CC4)c1,/,1.5,/,-6.2,/
Oc1cccc2ccc(/C=C/c3ccccc3Br)nc12,51.6*,-2.6,/,-12.9,44.8*
CC1CC1C(=O)OCC(=O)NCc1ccc(Cl)cc1 (configuration not stated),5.9,-2.7,-5.0,1.4,/
O=c1[nH]c2ccccc2c(O)c1-[n+]1ccccc1,-2.1,-0.5,-5.8,4.0,/
SMILES,HTRA1 inhibitor,ABHD4 inh,RBBP9 inhibitor,SIAE inh,HTRA1 conf
C[C@@H]1CN([C@@H](C)CO)C(=O)CCCn2cc(nn2)CO[C@H]1CN(C)C(=O)Nc1cccc2ccccc12,/,0.0,/,0.7,/
COc1ccc(-n2ccc(=O)c3c2CCCC3=O)cc1,1.1,12.4,8.0,-7.0,/
CN(C)c1nc(-c2ccccn2)nnc1-c1ccccc1,51.9*,1.5,3.2,2.3,56.9*
O=S1(=O)c2ccc(Br)cc2OC[C@H](Cc2ccccc2)N1Cc1cn(Cc2ccc(Cl)cc2)nn1,/,-5.0,/,-1.0,/
COc1ccc(-c2nn(C)c3sc(C(=O)NCc4ccco4)cc23)cc1OC,-25.9,-1.9,4.8,-50.8,/
COc1ccc2c(c1)[C@@]1(NCCc3c1[nH]c1ccc(OC)cc31)C(=O)N2,/,-2.4,/,-7.3,/

# Source: PubChem BioAssay (The Scripps Research Institute Molecular Screening Center)
